A word on the inhibition: it is the change of the read-out against control, counted positive when it falls.

The test system of one experiment is DNA. The experiment is described as follows: Binding affinity to calf thymus double stranded DNA. Format: nucleic-acid assay. The settings on record: Bos taurus. Put shortly: (§1)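 UV-vis absorption titration: increasing concentrations of dsDNA (calf thymus DNA, poly[d(A-T)]2 or poly[d(G-C)]2) added to ligand in buffer. Hypochromicity and red-shift of the long-wavelength absorption band were followed. Binding constants were obtained by the half-reciprocal plot method.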

The nature of experiment [1]: Binding affinity to double stranded poly[d[A-T)]2 DNA. The settings on record: Homo sapiens. Put shortly:
as §1

Experiment [2] concerns the target T1, DNA topoisomerase I (Leishmania donovani donovani) (UniProt Q9NJG8).
T1 sequence (whole entry): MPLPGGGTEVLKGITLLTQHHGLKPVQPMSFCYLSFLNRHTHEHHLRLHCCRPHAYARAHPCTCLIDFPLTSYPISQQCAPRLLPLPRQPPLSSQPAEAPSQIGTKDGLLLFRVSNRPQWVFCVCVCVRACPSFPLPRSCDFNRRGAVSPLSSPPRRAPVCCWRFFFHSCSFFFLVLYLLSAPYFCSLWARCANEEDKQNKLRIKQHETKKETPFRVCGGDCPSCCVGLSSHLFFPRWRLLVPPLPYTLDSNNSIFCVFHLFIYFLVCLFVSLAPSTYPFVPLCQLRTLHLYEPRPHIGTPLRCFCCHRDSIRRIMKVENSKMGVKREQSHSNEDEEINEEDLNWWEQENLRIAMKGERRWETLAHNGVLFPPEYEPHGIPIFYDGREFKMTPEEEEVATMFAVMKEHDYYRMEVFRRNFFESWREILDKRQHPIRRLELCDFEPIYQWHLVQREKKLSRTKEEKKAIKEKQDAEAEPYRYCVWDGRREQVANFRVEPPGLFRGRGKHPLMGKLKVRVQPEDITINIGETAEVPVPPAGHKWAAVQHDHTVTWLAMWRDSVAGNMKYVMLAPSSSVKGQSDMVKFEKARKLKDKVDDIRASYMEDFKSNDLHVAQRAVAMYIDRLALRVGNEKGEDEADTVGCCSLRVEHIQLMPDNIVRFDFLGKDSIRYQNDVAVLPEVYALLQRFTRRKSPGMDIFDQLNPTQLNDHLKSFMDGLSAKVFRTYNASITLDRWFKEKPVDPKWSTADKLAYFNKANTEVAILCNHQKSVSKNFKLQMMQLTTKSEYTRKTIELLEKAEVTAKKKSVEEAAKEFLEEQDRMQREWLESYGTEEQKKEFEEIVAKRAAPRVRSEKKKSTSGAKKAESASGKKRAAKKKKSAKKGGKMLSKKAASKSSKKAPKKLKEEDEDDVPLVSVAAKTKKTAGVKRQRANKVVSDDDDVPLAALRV
The experiment is described as follows: Inhibition of Leishmania donovani topoisomerase 1-induced relaxation activity assessed as recovery of supercoiled DNA at 50 uM.

Experiment [3] concerns the target T1, DNA topoisomerase I (Leishmania donovani donovani). Description: Inhibition of Leishmania donovani topoisomerase 1-induced relaxation activity assessed as recovery of supercoiled DNA at 20 uM.
Experiment [4] can be described thus: Binding affinity to double stranded poly[d[G-C)]2 DNA. The settings on record: Homo sapiens. Put shortly: as §1
Experiment [5] deals with T1, DNA topoisomerase I (Leishmania donovani donovani). Description: Inhibition of Leishmania donovani topoisomerase 1-induced relaxation activity assessed as recovery of supercoiled DNA at 10 uM.

Structures are written as SMILES.

For the compound `CCN(CC)CCCOc1ccc(-c2nc3ccc4c(c3[nH]2)C(=O)c2ccccc2C4=O)cc1`, the figures for the Ka (with DNA; in experiment [1]; in experiment [4]) were 1.9 10^5/M, 3.2 10^5/M and 2.3 10^5/M, respectively. Moreover, the inhibition in experiment [2] stood at 10%; in experiment [3], 2%.
`O=C1c2ccccc2C(=O)c2c1ccc1nc(-c3ccc(OCCCn4cnnn4)cc3)[nH]c21`: the inhibition in experiment [5] turned out to be 80%; in experiment [2] it was 95%; in experiment [3], 92%. The Ka with DNA is 0.5 10^5/M; in experiment [1] it was 0.5 10^5/M; in experiment [4], 0.3 10^5/M.
Consider `CC[C@@]1(O)C(=O)OCc2c1cc1n(c2=O)Cc2cc3ccccc3nc2-1`, for which the inhibition in experiment [5] turned out to be 39%; in experiment [2], 65%; in experiment [3] it was 55%.
As for `CN(C)CCCOc1ccc(-c2nc3ccc4c(c3[nH]2)C(=O)c2ccccc2C4=O)cc1`, the Ka in the experiment on DNA is 2.1 10^5/M; in experiment [1] it was 4.1 10^5/M; in experiment [4], 3 10^5/M. For the same compound, in experiment [2], the inhibition worked out at 5%.
In the same order, the values of `O=C1c2ccccc2C(=O)c2c1ccc1nc(-c3ccc(OCCCN4CCN(CCO)CC4)cc3)[nH]c21` are 1.9 10^5/M, 3 10^5/M, 2.2 10^5/M and 5%.
As to `O=C1c2ccccc2C(=O)c2c1ccc1nc(-c3ccccn3)[nH]c21`, the figures for the inhibition in experiment [5], in experiment [2] and in experiment [3] were 9%, 75% and 20%, respectively.
As for `CN1CCN(CCCOc2ccc(-c3nc4ccc5c(c4[nH]3)C(=O)c3ccccc3C5=O)cc2)CC1`, the Ka in the experiment on DNA is 1 10^5/M; in experiment [1], 2.8 10^5/M; in experiment [4] it was 1.9 10^5/M. The inhibition in experiment [2] is 10%.
For `O=C1c2ccccc2C(=O)c2c1ccc1nc(-c3cccnc3)[nH]c21`, the inhibition in experiment [5] was determined as 9%; in experiment [2] it was 80%; in experiment [3], 15%.
With `O=C1c2ccccc2C(=O)c2c1ccc1nc(-c3ccc(OCCCn4ccnc4)cc3)[nH]c21`, the results for the inhibition in experiment [5], in experiment [2] and in experiment [3] were 62%, 91% and 77%, respectively. Moreover, the Ka with DNA was 1.1 10^5/M; in experiment [1], 1.8 10^5/M; in experiment [4], 0.6 10^5/M.
As to `O=C1c2ccccc2C(=O)c2c1ccc1nc(-c3ccc(OCCCN4CCOCC4)cc3)[nH]c21`, the figures for the inhibition in experiment [5], in experiment [2] and in experiment [3] were 46%, 92% and 77%, respectively. The results for the Ka (in the experiment on DNA; in experiment [1]; in experiment [4]) were 0.6 10^5/M, 1.1 10^5/M and 0.5 10^5/M, respectively.

For the origin of these results see ChEMBL document CHEMBL1139868, “Synthesis, DNA binding, and Leishmania topoisomerase inhibition activities of a novel series of anthra[1,2-d]imidazole-6,11-dione derivatives” (J Med Chem, 2007).
